Assay results from ChEMBL document CHEMBL1127409 (J Med Chem, 1994).

Assays:
Glutamate NMDA receptor [1] = assay: Affinity for the glycine binding site of NMDA receptor by inhibition of [3H]5,7-dichlorokynurenic acid ([3H]DCKA) binding to rat brain synaptic membrane
[2] = The compound was tested for its affinity for the glutamic acid binding site of the non-NMDA receptor by using [3H]AMPA as radioligand; set-up: species or system Rattus norvegicus
Method in brief: (§1)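 Selectivity radioligand binding, run like the [3H]DCKA assay on rat brain synaptic membranes. [3H]CGP-39653 labels the NMDA glutamic acid site; [3H]AMPA and [3H]kainic acid label non-NMDA receptors.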

[3] = The compound was tested for its affinity for the glutamic acid binding site of the non-NMDA receptor by using [3H]-kainic acid as radioligand; set-up: species or system Rattus norvegicus; method in brief: as §1
Glutamate NMDA receptor [4] = assay: The compound was tested for its affinity for the glutamic acid binding site of the NMDA receptor by using [3H]CGP-39653 as radioligand; assay type: protein-complex assay; method in brief: as §1
Glutamate NMDA receptor [5] = assay: The compound was tested for its functional antagonism of the NMDA receptor by using [3H]-MK-801 as radioligand
[6] = system: Glutamate NMDA receptor (Mus musculus); assay: In vivo inhibition of NMDA-induced seizures

Row | Structure (SMILES) | Ki (Glutamate NMDA receptor [1]) [nM] | other results
1 | Oc1nc2cc(Cl)c(Cl)cc2nc1O [2,3-DIHYDROXY-6,7-DICHLOROQUINOXALINE] | 160 | 
2 | O=C(C[C@@H]1CCc2cc(Br)cc3[nH]c(=O)c(=O)n1c23)Nc1ccccc1 | 0.96 | 
3 | O=C(O)CC1Cc2cc(Br)cc3[nH]c(=O)c(=O)n1c23 (stereo not drawn) | 7.3 | 
4 | O=C(Nc1ccccc1)C1Cc2cc(Br)cc3[nH]c(=O)c(=O)n1c23 (stereo not drawn) | 930 | 
5 | O=C(CC1CCc2cc(Br)cc3[nH]c(=O)c(=O)n1c23)Nc1ccccc1 (stereo not drawn) | 2.6 | IC50 [2]: 4600 nM; IC50 [3]: > 25000 nM; IC50 (Glutamate NMDA receptor [4]): > 25000 nM; IC50 (Glutamate NMDA receptor [5]): 1700 nM
6 | O=C(CC1Cc2cc(Br)cc3[nH]c(=O)c(=O)n1c23)Nc1ccccc1 (stereo not drawn) | 170 | 
7 | O=C(O)CCC1CCc2cc(Br)cc3[nH]c(=O)c(=O)n1c23 (stereo not drawn) | 38 | 
8 | O=C(C[C@H]1CCc2cc(Br)cc3[nH]c(=O)c(=O)n1c23)Nc1ccccc1 | 82 | 
9 | O=C(Nc1ccccc1)N[C@H]1C[C@H](C(=O)O)Nc2cc(Cl)cc(Cl)c21 | 2 | 
10 | O=C(Nc1ccccc1)C1CCc2cc(Br)cc3[nH]c(=O)c(=O)n1c23 (stereo not drawn) | 2100 | 
11 | O=C(O)C1CCc2cc(Br)cc3[nH]c(=O)c(=O)n1c23 (stereo not drawn) | 30 | 
12 | O=C(O)CC1CCc2cc(Br)cc3[nH]c(=O)c(=O)n1c23 (stereo not drawn) | 9.9 | IC50 [2]: 4600 nM; IC50 [3]: > 30000 nM; ED50 [6]: 64 mg/kg; IC50 (Glutamate NMDA receptor [4]): > 30000 nM; IC50 (Glutamate NMDA receptor [5]): 4100 nM
13 | O=C(NCC1CCc2cc(Br)cc3[nH]c(=O)c(=O)n1c23)c1ccccc1 (stereo not drawn) | 190 | 
14 | O=C(CCC1CCc2cc(Br)cc3[nH]c(=O)c(=O)n1c23)Nc1ccccc1 (stereo not drawn) | 320 | 
15 | O=C(NCC1Cc2cc(Br)cc3[nH]c(=O)c(=O)n1c23)c1ccccc1 (stereo not drawn) | > 2000 | 

Now from value to compound, other results behind:

Row | Ki (Glutamate NMDA receptor [1]) [nM] | Structure (SMILES) | other results
16 | > 3000 | O=c1[nH]c2cc(Br)cc3c2n(c1=O)CC3 | 
17 | 9.6 | O=C(O)C[C@H]1CCc2cc(Br)cc3[nH]c(=O)c(=O)n1c23 | 
18 | 710 | O=c1[nH]c2cc(Br)cc3c2n(c1=O)CCC3 | 
19 | 430 | O=C(NCC1Cc2cc(Br)cc3[nH]c(=O)c(=O)n1c23)Nc1ccccc1 (stereo not drawn) | 
20 | 40 | O=C(O)c1cc(O)c2c(Cl)cc(Cl)cc2n1 | 
21 | 2.3 | O=C(O)C[C@@H]1CCc2cc(Br)cc3[nH]c(=O)c(=O)n1c23 | ED50 [6]: 26 mg/kg
22 | 480 | O=C(NCC1CCc2cc(Br)cc3[nH]c(=O)c(=O)n1c23)Nc1ccccc1 (stereo not drawn) | 
23 | 83 | O=C(O)C1Cc2cc(Br)cc3[nH]c(=O)c(=O)n1c23 (stereo not drawn) | 
